From PubChem BioAssay
DENV2 CPE: protects cells from dengue virus 2 cytopathic effect; DENV2-infected cells, cytopathic effect rescue, plate reader; CPE inhibition, % at 9.99 µM; AID 651640; 1.7% of 350,000 active; in the data active means CPE inhibition above about 20%, passing the limit was not always enough; inconclusive means no clear call, values can overlap the other calls; tested in BHK-21 cells;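 further: 0% = median of neutral control wells and 100% = median of positive control wells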
PglD inh: PglD (C. jejuni) enzyme inhibition; purified PglD enzyme, DTNB colorimetric CoA detection; inhibition, % at 12.5 µM; 0.098% of 360,000 active; in the data active means inhibition above about 16%, passing the limit was not always enough; inconclusive means no clear call, values can overlap the other calls
SIRT5 block: inhibitors of human sirtuin-5 desuccinylase; Q9NXA8; inhibition, % at 15 µM; 1.1% of 330,000 active; Purified SirT5, succinyl-peptide AMC, trypsin-coupled fluorescence; AID 652115; in the data active means inhibition above about 15%; inconclusive means no clear call, values can overlap the other calls
E-sel inducer: induces E-selectin expression in human endothelial cells | AID 686992 | HUVEC E-selectin immunofluorescence imaging; normalized: neutral wells 0, TNF-alpha wells 100 | 0.37% of 260,000 active | P16581 | activation, % at 7.58 µM;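 active means mean E-selectin-positive cell signal at least 10% of the positive control, reached in at least 60% of replicates, without over 20% cell loss; inconclusive means no rule given, readout overlaps actives, possibly toxicity-flagged; inactive means the rest, including those meeting only one limit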
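Assay system: HUVEC, human umbilical vein endothelial cells / Amount: 3,000 HUVEC/well / Controls: TNF-alpha positive control, DMSO neutral control / Compound dosing: single concentration / Medium: EGM-2 over gelatin coat / Evaluation: percent E-selectin-positive cells / Signal: immunofluorescence imaging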
ERAP1 HTS inh: blocks human ERAP1 aminopeptidase activity. Q9NZ08. recombinant ERAP1, Leu-AMC fluorescence, 60 min. inhibition, % at 10.7 µM. 0.15% of 340,000 active. AID 652197;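 active means mean replicate inhibition of at least 30%, or all replicates individually reaching that 30% level; inactive means mean below 30% and not every replicate reaching it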;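 further: 0% = neutral control wells and 100% = L-leucinethiol positive control wells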
* marks the source's active call; other numbers are inactive results; u = inconclusive; x = no result shown; ! = not active in a repeat. Most compounds without a hit are left out; they make up all but 2.5% or so of the library.

SMILES	DENV2 CPE	PglD inh	SIRT5 block	E-sel inducer	ERAP1 HTS inh
COc1ccc(NC(=O)Nc2ccc3c(c2)C(=O)N([C@@H](C)CO)C[C@H](C)[C@@H](CN(C)C(=O)Nc2ccc(C(F)(F)F)cc2)O3)cc1	-3.4	5.6	14.8	-4.1	0.4
C[C@H]1CN([C@@H](C)CO)C(=O)Cc2cc(NS(=O)(=O)c3ccccc3)ccc2O[C@@H]1CN(C)Cc1ccccc1	-14.1	1.0	2.0	-0.4	0.5
CCCS(=O)(=O)c1c(S(=O)(=O)CCC)c2c(N)cccn2c1C(=O)c1ccc(OC)cc1	-4.8	x	16.0*	x	8.7
C[C@@H]1CN([C@H](C)CO)C(=O)Cc2cc(NS(=O)(=O)c3ccccc3)ccc2O[C@@H]1CN(C)Cc1ccc(-c2ccccc2)cc1	56.2*	1.3	12.2	0.5	-3.6
C[C@@H]1CN([C@@H](C)CO)S(=O)(=O)c2ccc(C#CC(C)(C)O)cc2O[C@@H]1CN(C)Cc1ccc(-c2ccccc2)cc1	-4.5	-1.3	19.0*	0.1	1.9
C[C@H](CO)N1C[C@H](C)[C@@H](CN(C)C(=O)Nc2ccccc2)Oc2c(NC(=O)NC3CCCCC3)cccc2C1=O	63.5*	-0.7	3.1	0.1	-6.2
C[C@@H]1CN([C@H](C)CO)C(=O)c2cc(NC(=O)Cc3cn(C)c4ccccc34)ccc2O[C@H]1CN(C)S(=O)(=O)c1ccc(F)cc1	57.5*!	0.7	-1.6	0.3	0.7
CS(=O)(=O)NCc1ccc(C(=O)NCCOc2ccccc2)cc1	30.7*	x	-6.5	x	2.4
COCCOC(=O)c1c(NC(=O)CNc2ccc(C)c(F)c2)sc(C(N)=O)c1C	7.0	4.0	1.7	-0.3	x
CO[C@@H]1CN(C)C(=O)c2cc(NC(C)=O)ccc2OC[C@H](C)N(Cc2nccs2)C[C@@H]1C	58.7*	2.1	-1.3	-0.1	4.2
CC(C)(CN1CCN(Cc2ccccc2)CC1)NS(=O)(=O)c1ccc(Cl)cc1	29.6*	4.5	-2.9	0.0	-0.3
CC(C)(C)NC(=O)c1cccc(NC(=O)c2ccc3c(c2)C(=O)N(C(C)(C)C)C3=O)c1	44.0*	-3.4	1.5	1.2	-2.0
COc1cc(C(=O)OCC(=O)NCC2CCCO2)cc(OC)c1OC (stereo unspecified)	u	-8.3	0.8	0.2	-1.3
C[C@H](CO)N1C[C@H](C)[C@H](CN(C)C(=O)Nc2ccccc2C(F)(F)F)OCc2cnnn2CCCC1=O	-2.7	0.0	15.8*	x	0.1
O=C(/C=C/c1ccc(O)cc1)c1c(O)cc(O)cc1O	-6.0	-1.0	1.3	x	-0.6
CC(C)(OC(=O)c1ccc(C#N)cc1)c1cc2ccccc2c(=O)o1	36.7*	-3.3	x	-0.1	1.5
CC(=O)c1cccc(NC(=O)CCCNC(=O)c2ccc(Cl)cc2)c1	1.1	-2.4	-5.0	0.6	-4.0
C[C@@H]1CN([C@H](C)CO)C(=O)c2c(c3ccccc3n2C)-c2ccccc2CO[C@H]1CN(C)S(=O)(=O)c1ccc([N+](=O)[O-])cc1	-2.4	x	32.0*	-0.3	-0.6
CCc1nc(SCC(=O)N2CCCCCC2)c2c(=O)n(C)c(=O)n(C)c2n1	13.8	16.2	-2.5	-0.6	4.0
CN1C(=O)c2cc(NC(=O)C3CCCC3)ccc2OC[C@H]2O[C@@H](CC(=O)O)CC[C@@H]21	x	x	x	0.0	x
C[C@@H]1CN([C@@H](C)CO)C(=O)c2cccc(NS(C)(=O)=O)c2O[C@@H]1CN(C)CC1CC1	-7.6	8.3	-1.3	-1.0	-2.7
C[C@@H]1CN([C@H](C)CO)C(=O)c2cccc(NC(=O)Nc3ccc4c(c3)OCO4)c2O[C@@H]1CN(C)C	-9.4	-4.2	-4.3	x	-2.9
O=C(CN1CCOCC1)NCC[C@@H]1CC[C@@H](NC(=O)Nc2ccc(F)cc2)[C@H](CO)O1	11.0	-0.8	15.7*	-1.7	-2.6
CCOC(=O)CC[C@H](NC(=O)Cn1cnc2c(OCc3ccccc3)ncnc21)C(=O)OCC	26.5*	0.6	-2.3	0.0	0.2
O=C(Nc1ccc2c(c1)[C@H]1C[C@@H](CC(=O)N3CCCCC3)O[C@H](CO)[C@H]1O2)NC1CCCC1	56.1*	3.1	-1.0	0.0	0.4
O=C(COc1cccc2ccccc12)N1CCN(c2ccccc2)CC1	x	-4.5	x	x	x
CCOc1ccc(NC(=O)c2ccc3c(c2)N(C)CCS3)cc1	-1.2	0.2	x	-0.1	-0.9
Cc1ccc(Cl)cc1NC(=O)CNC(=O)N1CC(=O)Nc2ccccc21	10.3	-0.4	-1.2	x	2.3
CCOC(=O)c1ccc(CSc2nnc(-c3ccncc3)n2N)cc1	x	4.9	x	x	x
